Laboratory results: ChEMBL document CHEMBL1949510, “Design and synthesis of 6,6-fused heterocyclic amides as raf kinase inhibitors” (Bioorg Med Chem Lett, 2012)

Experiments:
[1] = target: T1, Serine/threonine-protein kinase B-raf (Homo sapiens, UniProt P15056, V600E); assay: Inhibition of Braf V600E mutant-mediated Erk phosphorylation in human SK-MEL-28 cells after 4 hrs by Western blot analysis; type: cell-based
[2] = Solubility of the compound at pH 7; type: physicochemical; details: buffer
[3] = Apparent permeability from apical to basolateral side in human Caco2 cells; type: ADME, cell-based; details: Caco-2
[4] = target: T1, Serine/threonine-protein kinase B-raf; assay: Inhibition of N-terminus His6-tagged Braf V600E mutant expressed in insect Sf9 cells assessed as Mek phosphorylation after 2 hrs by ELISA
Method in brief: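 Biochemical assay with the purified BrafV600E kinase domain, not the full-length protein.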

[5] = target: T2, Receptor-type tyrosine-protein kinase FLT3 (Homo sapiens, UniProt P36888); assay: Inhibition of Flt3
T2 sequence (P36888 whole entry): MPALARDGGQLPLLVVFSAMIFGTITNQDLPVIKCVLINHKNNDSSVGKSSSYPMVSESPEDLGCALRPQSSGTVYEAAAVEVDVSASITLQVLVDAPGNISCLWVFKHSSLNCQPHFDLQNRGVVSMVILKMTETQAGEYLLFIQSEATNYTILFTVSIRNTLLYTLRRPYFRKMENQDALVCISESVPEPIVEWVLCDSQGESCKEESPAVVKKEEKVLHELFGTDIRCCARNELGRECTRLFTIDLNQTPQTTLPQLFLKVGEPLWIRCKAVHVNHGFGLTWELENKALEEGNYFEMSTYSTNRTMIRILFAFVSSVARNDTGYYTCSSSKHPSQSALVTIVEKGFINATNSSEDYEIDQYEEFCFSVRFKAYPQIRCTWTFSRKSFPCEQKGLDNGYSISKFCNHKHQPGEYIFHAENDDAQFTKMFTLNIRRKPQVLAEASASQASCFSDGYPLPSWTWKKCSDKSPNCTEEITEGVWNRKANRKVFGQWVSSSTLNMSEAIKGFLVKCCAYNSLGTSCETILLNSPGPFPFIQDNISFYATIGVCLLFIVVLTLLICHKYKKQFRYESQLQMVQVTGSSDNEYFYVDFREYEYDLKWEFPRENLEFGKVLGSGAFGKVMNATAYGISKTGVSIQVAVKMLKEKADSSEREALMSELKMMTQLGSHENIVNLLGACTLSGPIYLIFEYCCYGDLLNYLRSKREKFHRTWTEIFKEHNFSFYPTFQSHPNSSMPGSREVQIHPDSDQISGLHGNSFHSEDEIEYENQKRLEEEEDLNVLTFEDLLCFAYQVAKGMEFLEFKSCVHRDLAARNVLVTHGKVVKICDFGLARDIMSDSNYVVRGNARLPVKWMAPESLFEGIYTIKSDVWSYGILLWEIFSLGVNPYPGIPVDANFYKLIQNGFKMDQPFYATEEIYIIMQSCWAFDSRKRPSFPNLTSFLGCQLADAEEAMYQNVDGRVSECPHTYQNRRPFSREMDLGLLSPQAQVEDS
Method in brief: (§1)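 Selectivity profiling panel of 50 kinases spanning RTKs, STKs, TKs and AGC kinases.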

[6] = target: Vascular endothelial growth factor receptor 2 (Homo sapiens, UniProt P35968); assay: Inhibition of KDR; method in brief: as §1
[7] = target: Tyrosine-protein kinase ABL1 (Homo sapiens, UniProt P00519); assay: Inhibition of cABL; method in brief: as §1
[8] = target: Macrophage colony-stimulating factor 1 receptor (Homo sapiens, UniProt P07333); assay: Inhibition of CSFR1; method in brief: as §1
[9] = Clearance in mouse at 20 mg/kg, po administered as single dose; type: ADME, organism-based; design: dose 20 mg/kg, route oral; details: in vivo
[10] = Half life in mouse at 20 mg/kg, po administered as single dose; type: ADME, organism-based; design: dose 20 mg/kg, route oral; details: in vivo
Mus musculus = assay: Volume of distribution in mouse at 20 mg/kg, po administered as single dose; type: ADME, organism-based; design: dose 20 mg/kg, route oral; details: in vivo
[11] = Oral bioavailability in mouse at 20 mg/kg administered as single dose; type: ADME, organism-based; details: in vivo

T1 sequence (P15056 2-766 V600E limits assumed): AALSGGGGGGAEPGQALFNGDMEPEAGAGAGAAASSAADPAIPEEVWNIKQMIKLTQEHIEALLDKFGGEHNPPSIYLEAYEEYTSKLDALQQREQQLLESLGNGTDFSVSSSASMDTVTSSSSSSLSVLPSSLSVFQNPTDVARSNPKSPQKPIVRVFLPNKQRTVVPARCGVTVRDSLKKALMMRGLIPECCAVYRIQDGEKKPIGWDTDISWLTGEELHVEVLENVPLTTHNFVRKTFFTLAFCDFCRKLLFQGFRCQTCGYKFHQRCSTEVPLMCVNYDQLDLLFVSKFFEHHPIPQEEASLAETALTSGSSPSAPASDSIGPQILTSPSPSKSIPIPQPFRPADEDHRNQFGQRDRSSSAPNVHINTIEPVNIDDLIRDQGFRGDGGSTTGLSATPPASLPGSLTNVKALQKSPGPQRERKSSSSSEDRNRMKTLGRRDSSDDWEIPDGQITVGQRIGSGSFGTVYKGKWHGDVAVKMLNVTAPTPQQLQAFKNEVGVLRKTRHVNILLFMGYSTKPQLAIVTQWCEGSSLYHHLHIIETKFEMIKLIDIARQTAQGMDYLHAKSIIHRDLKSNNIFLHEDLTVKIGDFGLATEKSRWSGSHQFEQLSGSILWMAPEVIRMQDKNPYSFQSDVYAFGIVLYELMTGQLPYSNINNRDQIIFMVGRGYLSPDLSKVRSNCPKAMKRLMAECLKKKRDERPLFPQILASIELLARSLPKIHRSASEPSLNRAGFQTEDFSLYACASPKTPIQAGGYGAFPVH
Sequence of Tyrosine-protein kinase ABL1 (P00519 whole entry): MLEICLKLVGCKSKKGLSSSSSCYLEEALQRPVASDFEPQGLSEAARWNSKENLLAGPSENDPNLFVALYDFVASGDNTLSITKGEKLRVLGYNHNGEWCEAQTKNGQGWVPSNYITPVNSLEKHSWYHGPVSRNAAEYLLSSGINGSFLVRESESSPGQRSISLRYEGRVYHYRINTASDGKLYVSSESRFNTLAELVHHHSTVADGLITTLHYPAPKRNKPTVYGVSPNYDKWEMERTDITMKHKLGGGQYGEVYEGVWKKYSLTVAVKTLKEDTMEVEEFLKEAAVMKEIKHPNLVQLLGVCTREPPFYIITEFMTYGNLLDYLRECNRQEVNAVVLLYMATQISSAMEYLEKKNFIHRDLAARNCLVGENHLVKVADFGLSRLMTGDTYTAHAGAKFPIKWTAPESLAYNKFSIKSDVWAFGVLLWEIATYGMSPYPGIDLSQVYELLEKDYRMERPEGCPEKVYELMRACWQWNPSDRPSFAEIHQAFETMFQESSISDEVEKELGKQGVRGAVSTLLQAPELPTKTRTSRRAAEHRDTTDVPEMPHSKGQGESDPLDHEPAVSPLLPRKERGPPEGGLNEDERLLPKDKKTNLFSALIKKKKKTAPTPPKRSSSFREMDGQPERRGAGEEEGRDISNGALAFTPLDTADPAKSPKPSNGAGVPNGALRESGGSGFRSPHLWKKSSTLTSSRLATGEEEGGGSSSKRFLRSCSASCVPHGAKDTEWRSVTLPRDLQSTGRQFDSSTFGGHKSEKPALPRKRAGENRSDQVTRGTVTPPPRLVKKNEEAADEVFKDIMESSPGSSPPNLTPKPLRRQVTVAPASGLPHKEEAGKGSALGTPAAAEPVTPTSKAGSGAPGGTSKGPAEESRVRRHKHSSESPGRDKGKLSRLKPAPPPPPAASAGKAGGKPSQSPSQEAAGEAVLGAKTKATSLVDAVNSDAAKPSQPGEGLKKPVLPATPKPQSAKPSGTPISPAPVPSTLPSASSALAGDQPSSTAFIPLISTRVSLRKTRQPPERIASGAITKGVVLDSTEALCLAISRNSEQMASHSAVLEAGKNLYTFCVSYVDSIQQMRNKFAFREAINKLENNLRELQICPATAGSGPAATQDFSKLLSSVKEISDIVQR
Sequence of Macrophage colony-stimulating factor 1 receptor (P07333 whole entry): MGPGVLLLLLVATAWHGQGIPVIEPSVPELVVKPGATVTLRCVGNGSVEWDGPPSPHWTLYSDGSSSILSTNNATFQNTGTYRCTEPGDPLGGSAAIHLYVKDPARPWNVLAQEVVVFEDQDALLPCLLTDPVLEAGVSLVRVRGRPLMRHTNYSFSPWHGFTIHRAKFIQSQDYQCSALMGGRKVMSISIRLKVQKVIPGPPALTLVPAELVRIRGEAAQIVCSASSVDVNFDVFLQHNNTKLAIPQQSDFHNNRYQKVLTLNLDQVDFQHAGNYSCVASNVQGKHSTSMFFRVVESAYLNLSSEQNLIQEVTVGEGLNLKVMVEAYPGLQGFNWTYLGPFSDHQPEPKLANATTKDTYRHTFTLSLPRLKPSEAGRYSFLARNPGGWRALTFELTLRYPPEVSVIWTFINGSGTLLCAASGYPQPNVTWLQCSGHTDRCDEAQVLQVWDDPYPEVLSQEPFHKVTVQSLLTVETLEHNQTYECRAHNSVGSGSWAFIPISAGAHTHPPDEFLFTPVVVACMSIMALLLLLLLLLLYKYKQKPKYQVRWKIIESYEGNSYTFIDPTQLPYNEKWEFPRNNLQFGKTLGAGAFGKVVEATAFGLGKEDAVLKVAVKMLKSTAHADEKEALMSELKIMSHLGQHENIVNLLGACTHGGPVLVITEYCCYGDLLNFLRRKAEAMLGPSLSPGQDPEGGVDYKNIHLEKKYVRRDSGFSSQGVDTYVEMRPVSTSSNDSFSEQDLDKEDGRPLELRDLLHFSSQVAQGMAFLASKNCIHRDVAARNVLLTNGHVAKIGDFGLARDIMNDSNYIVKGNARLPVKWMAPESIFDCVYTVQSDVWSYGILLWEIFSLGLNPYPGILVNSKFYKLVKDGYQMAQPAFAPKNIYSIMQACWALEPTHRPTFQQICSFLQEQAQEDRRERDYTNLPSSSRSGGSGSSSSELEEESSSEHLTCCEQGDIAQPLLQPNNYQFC
Sequence of Vascular endothelial growth factor receptor 2 (P35968 whole entry): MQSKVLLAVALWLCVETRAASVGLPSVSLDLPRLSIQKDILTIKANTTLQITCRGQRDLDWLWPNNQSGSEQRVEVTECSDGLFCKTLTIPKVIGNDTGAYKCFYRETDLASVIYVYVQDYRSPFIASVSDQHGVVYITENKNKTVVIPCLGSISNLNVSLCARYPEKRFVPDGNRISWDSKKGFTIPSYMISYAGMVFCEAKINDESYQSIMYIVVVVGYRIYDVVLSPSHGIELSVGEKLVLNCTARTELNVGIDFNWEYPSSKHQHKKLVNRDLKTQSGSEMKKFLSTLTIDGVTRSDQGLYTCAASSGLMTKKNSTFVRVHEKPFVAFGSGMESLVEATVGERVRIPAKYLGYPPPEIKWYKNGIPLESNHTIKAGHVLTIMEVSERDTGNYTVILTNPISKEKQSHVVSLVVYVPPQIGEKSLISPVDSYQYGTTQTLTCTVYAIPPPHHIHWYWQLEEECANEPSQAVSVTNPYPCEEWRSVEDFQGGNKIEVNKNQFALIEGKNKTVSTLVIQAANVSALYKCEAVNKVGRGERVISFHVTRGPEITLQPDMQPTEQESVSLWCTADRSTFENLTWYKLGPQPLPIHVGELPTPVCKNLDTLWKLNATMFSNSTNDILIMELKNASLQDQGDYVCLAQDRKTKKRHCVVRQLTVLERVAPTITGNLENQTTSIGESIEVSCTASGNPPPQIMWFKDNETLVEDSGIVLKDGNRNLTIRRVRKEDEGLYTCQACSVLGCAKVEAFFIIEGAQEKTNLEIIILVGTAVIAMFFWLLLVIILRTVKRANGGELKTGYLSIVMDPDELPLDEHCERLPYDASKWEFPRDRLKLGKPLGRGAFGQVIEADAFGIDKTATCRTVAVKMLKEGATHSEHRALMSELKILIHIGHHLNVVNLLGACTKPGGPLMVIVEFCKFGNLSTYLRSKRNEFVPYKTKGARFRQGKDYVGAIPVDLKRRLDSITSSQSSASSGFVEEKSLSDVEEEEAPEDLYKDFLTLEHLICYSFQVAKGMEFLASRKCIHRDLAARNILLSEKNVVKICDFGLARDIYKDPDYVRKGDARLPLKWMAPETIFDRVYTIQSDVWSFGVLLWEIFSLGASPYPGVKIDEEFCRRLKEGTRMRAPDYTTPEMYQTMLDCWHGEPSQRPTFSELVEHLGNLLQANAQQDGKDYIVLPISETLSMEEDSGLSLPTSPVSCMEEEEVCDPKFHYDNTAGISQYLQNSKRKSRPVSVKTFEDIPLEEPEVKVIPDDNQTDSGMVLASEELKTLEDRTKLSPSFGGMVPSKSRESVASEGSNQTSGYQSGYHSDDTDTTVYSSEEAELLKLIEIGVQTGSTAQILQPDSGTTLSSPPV

SMILES | EC50 [1] [nM] | solubility [2] [µM] | Papp A→B [3] [×10⁻⁶ cm/s] | IC50 [4] [nM] | IC50 [5] [nM] | IC50 [6] [nM] | IC50 [7] [nM] | IC50 [8] [nM] | CL/F [9] [mL/min/kg] | half-life [10] [h] | Vd (Mus musculus) [L/kg] | bioavailability [11] [%]
CNC(=O)c1cc(Oc2ccc3nc(Nc4ccccc4Br)ncc3c2)ccn1 | > 10000 | < 1 | < 1 | 24000 | – | – | – | – | – | – | – | –
CNC(=O)c1cc(Oc2ccc3c(c2)nc(Nc2cccc(C(C)(C)C)c2)n3C)ccn1 | – | < 1 | < 1 | – | – | – | – | – | – | – | – | –
CNC(=O)c1cc(Oc2ccc3nc(Nc4cccc(C(F)(F)F)c4)ncc3c2)ccn1 | > 10000 | < 1 | < 1 | 640 | – | – | – | – | – | – | – | –
CCc1ccccc1Nc1ncc2cc(Oc3ccnc(C(=O)NC)c3)ccc2n1 | > 10000 | < 1 | < 1 | 1300 | – | – | – | – | – | – | – | –
CNC(=O)c1cc(Oc2ccc3nc(Nc4cccc(OC(F)(F)F)c4)ncc3c2)ccn1 | > 10000 | < 1 | < 1 | 70 | – | – | – | – | – | – | – | –
CNC(=O)c1cc(Oc2ccc3nc(Nc4cccc(C(C)(C)C)c4)ncc3c2)ccn1 | > 10000 | < 1 | < 1 | 45 | < 1000 | < 1000 | < 1000 | < 1000 | – | – | – | –
CNC(=O)c1cc(Oc2ccc3nc(Nc4cccc(C(C)C)c4)ncc3c2)ccn1 | > 10000 | < 1 | < 1 | 150 | – | – | – | – | 53.1 | 7.8 | 4.717 | 35
CNC(=O)c1cc(Oc2ccc3nc(Nc4cccc(C(C)(C)C)c4)ccc3c2)ccn1 | > 10000 | < 1 | < 1 | 26 | < 1000 | < 1000 | < 1000 | < 1000 | – | – | – | –
CNC(=O)c1cc(Oc2ccc3nc(Nc4ccc(-c5cccnc5)cc4)ncc3c2)ccn1 | > 10000 | < 1 | < 1 | 25000 | – | – | – | – | – | – | – | –
CNC(=O)c1cc(Oc2ccc3nc(Nc4ccc(Oc5ccccc5)cc4)ncc3c2)ccn1 | > 10000 | < 1 | < 1 | 600 | – | – | – | – | – | – | – | –
CNC(=O)c1cc(Oc2ccc3nc(Nc4ccccc4Oc4ccccc4)ncc3c2)ccn1 | > 10000 | < 1 | < 1 | 5300 | – | – | – | – | – | – | – | –
CNC(=O)c1cc(Oc2ccc3nc(Nc4cccc(C(C)(C)C)c4)cnc3c2)ccn1 | > 10000 | < 1 | < 1 | 25 | < 1000 | < 1000 | < 1000 | < 1000 | – | – | – | –

The next lines start with the values.

EC50 [1] [nM] | solubility [2] [µM] | Papp A→B [3] [×10⁻⁶ cm/s] | IC50 [4] [nM] | IC50 [5] [nM] | IC50 [6] [nM] | IC50 [7] [nM] | IC50 [8] [nM] | CL/F [9] [mL/min/kg] | half-life [10] [h] | Vd (Mus musculus) [L/kg] | bioavailability [11] [%] | SMILES
> 10000 | < 1 | < 1 | 1 | – | – | – | – | – | – | – | – | CNC(=O)c1cc(Oc2ccc3nc(Nc4ccc(C(C)C)cc4)ncc3c2)ccn1
> 10000 | < 1 | < 1 | 390 | – | – | – | – | – | – | – | – | CNC(=O)c1cc(Oc2ccc3nc(Nc4ccc(OC)cc4)ncc3c2)ccn1
> 10000 | < 1 | < 1 | 1300 | – | – | – | – | – | – | – | – | O=C(NCCN1CCCCC1)c1cc(Oc2ccc3nc(Nc4ccc(Br)cc4)ncc3c2)ccn1
> 10000 | < 1 | < 1 | 180 | – | – | – | – | – | – | – | – | CNC(=O)c1cc(Oc2ccc3nc(Nc4cccc(Br)c4)ncc3c2)ccn1
> 10000 | < 1 | < 1 | 67 | – | – | – | – | – | – | – | – | CNC(=O)c1cc(Oc2ccc3nc(Nc4ccc(C(F)(F)F)cc4)ncc3c2)ccn1
> 10000 | < 1 | < 1 | 310 | – | – | – | – | – | – | – | – | CNC(=O)c1cc(Oc2ccc3nc(Nc4ccc(Br)cc4)ncc3c2)ccn1
> 10000 | < 1 | < 1 | 80 | – | – | – | – | – | – | – | – | CNC(=O)c1cc(Oc2ccc3nc(Nc4ccc(OC(F)(F)F)cc4)ncc3c2)ccn1
> 10000 | < 1 | < 1 | 8600 | – | – | – | – | – | – | – | – | O=C(NCCO)c1cc(Oc2ccc3nc(Nc4ccc(Br)cc4)ncc3c2)ccn1
> 10000 | < 1 | < 1 | 2200 | – | – | – | – | – | – | – | – | CNC(=O)c1cc(Oc2ccc3nc(Nc4ccccc4)ncc3c2)ccn1
> 10000 | < 1 | < 1 | 660 | – | – | – | – | – | – | – | – | CNC(=O)c1cc(Oc2ccc3nc(Nc4cccc(Cl)c4)ncc3c2)ccn1
> 10000 | < 1 | < 1 | 600 | – | – | – | – | – | – | – | – | CNC(=O)c1cc(Oc2ccc3nc(Nc4ccc(F)cc4)ncc3c2)ccn1
